# Compound activity as filed in PubChem BioAssay.
# CSN inh: CSN deneddylation inhibition. actives 0.38% (n = 360,000). AID 651999. Q92905. Purified CSN, SCF-Nedd8-OG deneddylation, fluorescence polarization. inhibition, % at 12.5 µM;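 active = pattern-corrected inhibition above about 35%, with an unprinted fluorescence ratio check between 0.5 and 1.5, limit read from the data, passing the limit was not always enough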;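 also: 0% = enzyme with substrate and 100% = substrate without enzyme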
# Target sequence (Q92905 whole entry, looked up, one chain of several): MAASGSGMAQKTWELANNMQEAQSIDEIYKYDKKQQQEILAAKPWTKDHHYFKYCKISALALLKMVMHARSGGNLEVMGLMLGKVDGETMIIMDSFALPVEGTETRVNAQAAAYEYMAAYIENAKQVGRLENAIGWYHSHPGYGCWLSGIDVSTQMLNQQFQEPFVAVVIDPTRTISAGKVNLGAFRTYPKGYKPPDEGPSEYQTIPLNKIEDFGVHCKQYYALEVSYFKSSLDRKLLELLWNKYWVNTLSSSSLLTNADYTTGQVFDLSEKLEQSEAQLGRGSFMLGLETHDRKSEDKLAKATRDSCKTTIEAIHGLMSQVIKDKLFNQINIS
#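 assay system = purified human Csn5 enzyme expressed in HEK293T cells | amount = 0.24 nM enzyme | buffer or medium = Tris/NaCl/DTT buffer, pH 7.5 | reagent = 10 nM SCFSkp2-Nedd8OG | compound = one concentration, 12.5 µM, 0.25% DMSO | times = 90 min reaction at room temperature | signal = FP | read-out basis = % inhibition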
# TPT1 inhibitor: blocks Candida albicans tRNA 2'-phosphotransferase. actives 0.81% (n = 300,000). recombinant caTPT1, FP RNA substrate dephosphorylation. inhibition, % at 5 µM;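 active = inhibition above the mean of all tested compounds plus 3 SD, set per screening campaign, cut at about 24% in these data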;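 also: plate controls were DMSO alone for no effect and ferristatin control at 100 nM for full effect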
# Rpn11 block: inhibitors of human proteasome Rpn11; O00487; human 26S proteasome, Ub4-pepOG fluorescence polarization; 20S core pre-blocked with epoxomicin; inhibition, % at 20 µM; actives 0.59% (n = 360,000);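 active = inhibition at 20 µM, scaled to each plate's controls, above about 33%, limit read from the data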
# Target sequence (O00487 whole entry, looked up): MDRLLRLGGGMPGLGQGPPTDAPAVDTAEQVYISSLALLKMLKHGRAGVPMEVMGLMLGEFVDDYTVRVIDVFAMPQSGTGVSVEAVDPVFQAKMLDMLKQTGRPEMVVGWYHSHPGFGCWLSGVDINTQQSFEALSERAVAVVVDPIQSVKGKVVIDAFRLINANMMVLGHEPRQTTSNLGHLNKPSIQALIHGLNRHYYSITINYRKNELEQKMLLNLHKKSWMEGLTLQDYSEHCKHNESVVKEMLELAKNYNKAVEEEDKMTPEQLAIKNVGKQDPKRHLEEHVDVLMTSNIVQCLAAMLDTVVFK
# IDE cell activ: activators of human insulin-degrading enzyme in cells. P14735. HEK cells, FAbeta-B cleavage, fluorescence polarization; 0% vehicle, 100% cell-free pure enzyme wells. activation, % at 5.96 µM. actives 0.073% (n = 340,000). AID 493087;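 active = activation above the mean of all tested compounds plus 3 SD, set per screening campaign, cut at about 17% in these data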
# HNF4A DNA FP: change in binding of human HNF4 alpha to DNA | AID 1224865 | actives 0.3% (n = 360,000) | activity change, % at 10 µM | HNF4a-FITC DNA binding, fluorescence polarization, 1 h | P41235; in the data active = activity change above about 30%, passing the limit was not always enough
# IDE inh: cellular human IDE inhibition. P14735. HEK cells, FAbetaB cleavage, fluorescence polarization. inhibition, % at 5.59 µM. actives 0.41% (n = 320,000). AID 434962;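 active = percent inhibition above the average of all tested compounds plus 3 SD, set per screening campaign, cut at about 16% in these data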;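 also: IDE supplied by intact live HEK cells; FP after avidin binding of uncleaved biotin substrate so inhibition keeps polarization high; 0% = DMSO wells and 100% = 60 µM reference IDE inhibitor Ii1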
# IDE inh confirm: cellular human IDE inhibition, confirmation; inhibition, % at 5.59 µM; HEK cells, FAbetaB cleavage, fluorescence polarization; shares compounds with IDE inh; actives 51% (n = 1,200);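 active = mean inhibition across triplicate wells above the cutoff set by the earlier primary insulin-degrading enzyme screen, cut at about 16% in these data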;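 also: 0% = DMSO wells and 100% = 60 µM reference IDE inhibitor Ii1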
# HEK293 tox: HEK cell cytotoxicity, counter-screen for IDE inhibitors | shares compounds with IDE inh | HEK293 cytotoxicity, ATP luminescence | inhibition, % at 5.59 µM | actives 28% (n = 1,200); in the data active = inhibition above about 22%;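 also: 0% = vehicle wells and 100% = reference cytotoxic drug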
# * = called active by the depositor; . = not tested or not shown. Rows were chosen to be rich in hits. Some 1.7% of all compounds tested hit in one or more screens of this group.
SMILES,CSN inh,TPT1 inhibitor,Rpn11 block,IDE cell activ,HNF4A DNA FP,IDE inh,IDE inh confirm,HEK293 tox
CCC(=O)Nc1ccc(NC(=O)c2oc3ccccc3c2C)cc1,-1.6,1.6,-8.0,-4.5,1.8,16.6*,5.3,15.2
CCOC(=O)N1CCN(C(=O)c2cccn3c(=O)c4cc(Cl)ccc4nc23)CC1,-5.0,0.4,-2.5,-6.8,-1.6,16.2*,8.3,4.3
O=C(CN1CCN(c2ccccn2)CC1)Nc1ccccc1,3.0,5.3,-3.7,3.6,-5.2,-0.4,.,.
C#CCOCCOCCOCCNc1nc(N2CCN(C(=O)CCCCCCCCCCNC(=O)[C@H]([C@@H](C)CC)n3cc(CCCCN=C(N)N)nn3)CC2)nc(N2CCN(C(=O)CCCCCCCCCCNC(=O)[C@H]([C@@H](C)CC)n3cc(CCCCN=C(N)N)nn3)CC2)n1,.,-0.9,.,.,.,-6.9,.,.
COC(=O)C1=C(COc2ccc(C=O)cc2OC)NC(=O)NC1c1cc(C)ccc1C (stereo not given),3.4,-3.0,-9.6,3.4,4.3,-0.3,.,.
O=C(O)c1ccccc1-c1ccc(/C=C2\SC(=O)N(c3ccccc3)C2=O)o1,5.2,9.7,9.8,-6.0,7.6,1.9,.,.
COc1ccc(/C=C/C(=O)NC(=S)Nc2ccc(S(=O)(=O)Nc3cc(C)on3)cc2)cc1,1.9,1.1,-9.7,-2.8,-2.3,16.4*,6.3,11.1
CNc1cccnc1C=NNC(N)=S,-13.7,.,-1.5,1.8,-3.5,.,.,.
CCCCn1c(NC(=S)Nc2ccccc2)nc2ccccc21,7.3,-1.3,15.3,-12.4,-6.0,30.6*,12.4,12.0
Cn1c(SCC(=O)NCCc2ccc(S(N)(=O)=O)cc2)nc2ccccc2c1=O,3.8,-2.4,-12.7,-56.4,-0.4,40.7*,8.7,7.5
CCCCNC(=O)c1cc(-c2ccccc2)sc1N,6.4,.,.,.,14.8,.,.,.
O=C(O)c1ccc2c(c1)C(=O)N(c1ncccn1)C2=O,-6.7,-4.3,-0.9,1.7,-0.4,-7.0,.,.
C#CCOCCOCCOCCNc1nc(N2CCN(C(=O)CCCCCCCCCCNC(=O)[C@@H](CCSC)n3cc(CCO)nn3)CC2)nc(N2CCN(C(=O)CCCCCCCCCCNC(=O)[C@H](CCSC)n3cc(CCO)nn3)CC2)n1,-3.6,-0.6,-2.4,5.1,0.8,7.6,.,.
CCCCNc1ccc(C(CC(N)=O)NC(=O)Cc2cccc3ccccc23)cc1[N+](=O)[O-] (stereo not given),4.5,12.6,24.8,4.4,10.3,-3.9,.,.
O=c1c2ccccc2sn1-c1ccc(S(=O)(=O)N2CCCCC2)cc1,-1.0,-0.7,0.9,-44.6,0.1,-23.1,.,.
C[C@H](CO)N1C[C@H](C)[C@H](CN(C)C(=O)Nc2ccc(C(F)(F)F)cc2)Oc2ncc(Br)cc2C1=O,-1.0,.,2.0,.,-10.5,.,.,.
COc1ccc2nc(N3CCN(C(=O)c4ccc5ncsc5c4)CC3)sc2c1,-0.5,0.7,-2.5,-20.1,2.2,17.2*,10.6,29.7*
O=C(C[C@H]1C[C@H](C(=O)N2CCOCC2)[C@@]2(CCC3CCCC3)c3[nH]c4cc(-c5ccco5)ccc4c3CCN2C1=O)NCCc1ccccn1,8.0,.,10.7,6.7,5.6,.,.,.
CN(C)/C=C1\Oc2ccc3ccccc3c2C1=O,-0.9,0.3,1.2,-9.8,-1.1,6.3,.,.
CCOc1cccc2sc(Nc3nc4ccc(NC(C)=O)cc4s3)nc12,-3.7,-3.9,9.2,-27.7,-4.3,32.5*,14.6,89.0*
CNC(=S)N1CCN(c2nc(-c3ccc(Cl)cc3)cs2)CC1,-0.9,-2.7,-5.6,-13.4,3.3,17.7*,8.1,23.2*
O=C(CNC(=O)c1ccccc1F)NCc1ccccn1,0.4,.,-4.6,5.2,-0.6,1.3,.,.
O=c1c2ccccc2sn1-c1cccc(Cl)c1,-1.3,.,-6.6,.,1.4,.,.,.
CCS(=O)(=O)C1=NN2C(=N)/C(=C\c3ccc(OS(=O)(=O)c4ccccc4)cc3)C(=O)N=C2S1,8.8,0.5,11.4,5.9,-3.2,5.9,.,.
Cc1cc(Cl)ccc1C(O)c1ncc(-c2cccc3ccccc23)[nH]1 (stereo not given),-2.0,.,1.5,.,4.4,.,.,.
SMILES,CSN inh,TPT1 inhibitor,Rpn11 block,IDE cell activ,HNF4A DNA FP,IDE inh,IDE inh confirm,HEK293 tox
COC(=O)c1sc(N)c(C(=O)OC)c1CSc1nnnn1C,2.3,-7.2,6.9,4.6,0.1,1.1,.,.
O=C(c1ccco1)N1N=C(c2cccs2)CC1c1cc([N+](=O)[O-])ccc1O (stereo not given),2.9,-2.5,2.1,-2.0,-5.9,-1.1,.,.
C#CCOCCOCCOCCNc1nc(N2CCN(C(=O)[C@H]([C@@H](C)CC)n3cc([C@@H](N)CC(C)C)nn3)CC2)nc(N2CCN(C(=O)[C@H](Cc3ccc(O)cc3)n3cc([C@@H](N)C(C)CC)nn3)CC2)n1 (stereo not given in full),-3.9,-4.1,-0.3,0.6,3.9,16.1*,3.3,6.4
CCOC(=O)c1sc(Nc2nc3c(OC)cccc3s2)nc1C,-0.5,-4.8,11.2,-7.4,-1.5,17.0*,6.6,12.0
CN(C)S(=O)(=O)c1cccc(NC(=O)CCc2nc3sc4c(c3c(=O)[nH]2)CCCC4)c1,-5.5,.,0.7,-16.6,0.3,22.3*,14.3,24.5*
CCN(CC(=O)Nc1ccc2c(c1)OCCO2)C(=O)COc1ccc(C(C)=O)cc1,0.2,.,4.7,.,2.9,.,.,.
CCNC(=S)N1CCN(c2nc(-c3ccc(F)cc3)cs2)CC1,1.8,-2.8,-3.2,-16.5,-0.8,19.2*,6.1,15.4
CC(=O)Nc1sc2c(c1-c1nc3ccccc3s1)CN(C(C)C)CC2,-72.3,.,.,-10.2,-4.1,30.1*,5.0,95.1*
Cc1ccc(-n2sc3ccccc3c2=O)cc1S(=O)(=O)N1CCCCC1,-3.5,1.9,9.4,-30.2,-2.1,82.9*,25.4*,20.5
CSc1nc2nccc(-c3ccc(Oc4ccccc4)cc3)n2n1,-4.8,2.4,-0.7,0.8,-2.1,-1.7,.,.
O=C(O)c1ccccc1-c1c2cc(I)c(=O)c(I)c-2oc2c(I)c(O)c(I)cc12,-74.2,-51.0,.,-174.2,-99.2,146.8*,90.5*,27.0*
O=S(=O)(c1ccc(NC2CCCc3ccccc32)nc1)N1CCOCC1 (stereo not given),0.8,1.4,6.8,-3.1,2.8,19.2*,6.8,11.9
CCOC(=O)C1=C(CSc2nc(CC)c(C)cc2C#N)OC(N)=C(C#N)C1c1ccc(OC)cc1 (stereo not given),9.1,9.3,34.0,-2.7,5.9,21.6*,3.1,11.7
O=c1cc(O)c2c(=O)n(Cc3ccccc3)c3ccccc3c2o1,2.9,4.8,8.1,-2.1,4.6,9.5,.,.
C=CCNc1nc(N2CCOCC2)c(C#N)c2c1CN(C)CC2,2.4,-7.0,-18.0,-1.8,-3.7,16.4*,2.7,12.2
